The source made the active and inactive calls. The calls are words filed in the database; no cut-off is given here.

One may read the EC50 as the concentration that produces a half-maximal response. As usually defined, the Emax is the size of the effect at its maximum, as opposed to the concentration needed.

In assay [1] the test system is Aorta. In words: Vasodilating activity in Sprague-Dawley rat aortic rings assessed as reduction in phenylephrine-induced contractions at 1:1 ratio of test compound to furoxan. The class given is functional, tissue-based.
Assay [2] deals with Aorta. In words: Vasodilating activity in Sprague-Dawley rat aortic rings assessed as reduction in phenylephrine-induced contractions. The class given is functional, tissue-based. Put shortly: (§1)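 Thoracic aorta rings (4 mm) from male SD rats (250-300 g, chloral hydrate anesthesia), cleaned of fat and connective tissue and held at 2 g resting force in Krebs' solution. After KCl response, washout and 30 min re-equilibration, rings got L-cysteine (1 µM final, 10 min), then phenylephrine contraction (2 µM final). Cumulative concentration–response curve at 10^-9–10^-6 M final gave EC50. DMSO ≤0.1%.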

Assay [3] concerns Aorta. In words: Vasodilating activity in Sprague-Dawley rat aortic rings assessed as reduction in phenylephrine-induced contractions relative to control. Format: functional. The method, boiled down:
as §1

Assay [4] deals with Aorta. Put plainly: Vasodilating activity in Sprague-Dawley rat aortic rings assessed as reduction in phenylephrine-induced contractions at 1:1 ratio of test compound to furoxan relative to control. The class given is functional.
Assay [5] has as its system Rattus norvegicus. Put plainly: Increase in CGRP level in Sprague-Dawley rat blood at 20 to 40 mg/kg, ip by ELISA. Format: functional, organism-based. The method, boiled down:
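Rat serum CGRP was quantified with a commercial CGRP ELISA kit per the manufacturer. Optical density was read at 450 nm and concentrations were expressed as pg/mL.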
A general note: ELISA stands for enzyme-linked immunosorbent assay.

The subject of assay [6] is Aorta. Put plainly: Vasodilating activity in Sprague-Dawley rat aortic rings assessed as reduction in phenylephrine-induced contractions in presence of L-cysteine and TRPV1 antagonist capsazepine. Format: functional, tissue-based. Put shortly: (§2)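 SD rat aortic rings were prepared as for the standard ring assay and randomly grouped. They were preincubated 10 min with L-cysteine (1 µM final) alone or with HC030031 (10 µM), capsazepine (10 µM), both, or CGRP(8-37) (10 µM, in water), all final. Phenylephrine contraction (2 µM final) preceded a cumulative concentration–response curve at 10^-9–10^-6 M final. Mean, n = 5.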

For assay [7], the system named is Aorta. Put plainly: Vasodilating activity in Sprague-Dawley rat aortic rings assessed as reduction in phenylephrine-induced contractions in presence of L-cysteine and TRPA1 antagonist HC030031. The class given is functional, tissue-based. The method, boiled down:
as §2

Assay [8] has as its system Aorta. Put plainly: Vasodilating activity in Sprague-Dawley rat aortic rings assessed as reduction in phenylephrine-induced contractions in presence of L-cysteine and CGRP receptor antagonist CGRP(8 to 37). The class given is functional, tissue-based. Put shortly:
as §2

For assay [9], the system named is Rattus norvegicus. In words: Antihypertensive activity in carotid cannulated Sprague-Dawley rat assessed as reduction in systolic arterial pressure at 20 to 40 mg/kg, ip measured within 2 hrs relative to rutaecarpine. The class given is functional, organism-based. Put shortly:
(§3)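 Male SD rats (250-300 g) under sodium pentobarbital (40 mg/kg, 10 mg/kg supplements), kept at 37°C and tracheotomized. The right carotid artery was cannulated to a pressure transducer. Once pressure was stable, compounds suspended in sodium carboxymethyl cellulose were given i.p. at 20 or 40 mg/kg. Arterial pressure was recorded continuously for 2 h to derive its decrease.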

For assay [10], the system named is Rattus norvegicus. In words: Antihypertensive activity in carotid cannulated Sprague-Dawley rat assessed as reduction in diastolic arterial pressure at 20 to 40 mg/kg, ip measured within 2 hrs relative to rutaecarpine. Format: functional, organism-based. The method, boiled down: as §3

For `O=c1c2ccccc2nc2n1CCc1c-2[nH]c2ccccc12` [RUTAECARPINE], the results for the concentration giving a half-maximal response (EC50) in [1] and in [2] were 29.7 nM and 156 nM, respectively. For the same compound, the Emax turned out to be 66.3% in [3] and 75.3% in [4]. Besides, in [5], the outcome was inactive.
As for `O=c1c2cc(OCCOCCOCCNCc3c(-c4cccc5ccccc45)no[n+]3[O-])ccc2nc2n1CCc1c-2[nH]c2ccccc12`, the EC50 in assay [2] was 1410 nM. Further, the Emax in assay [3] amounted to 45.3%.
The matching figures for `O=c1c2cc(OCCOCCOCCNCc3c(-c4ccoc4)no[n+]3[O-])ccc2nc2n1CCc1c-2[nH]c2ccccc12`: 22500 nM and 30.6%.
The matching figures for `CCOc1ccccc1-c1no[n+]([O-])c1CNCCOCCOCCOc1ccc2nc3n(c(=O)c2c1)CCc1c-3[nH]c2ccccc12`: 116 nM and 69.9%.
In the case of `O=c1c2ccccc2nc2n1CCc1c-2[nH]c2ccc(OCCOCCOCCNCc3c(-c4ccccc4)no[n+]3[O-])cc12`, in [2], the EC50 came to 112 nM. For the same compound, the maximal effect (Emax) in assay [3] amounted to 64.2%.
For the compound `O=c1c2cc(OCCOCCOCCNCc3c(-c4ccccc4)no[n+]3[O-])ccc2nc2n1CCc1c-2[nH]c2ccccc12`, the EC50 in assay [2] worked out at 774 nM. The maximal response (Emax) in [3] was 54.6%.
As for `O=c1c2cc(OCCOCCOCCNCc3c(-c4cccc(F)c4)no[n+]3[O-])ccc2nc2n1CCc1c-2[nH]c2ccccc12`, the concentration for a half-maximal effect (EC50) in assay [2] was 158 nM. The Emax in assay [3] is 77.3%.
As for `O=c1c2cc(OCc3c(-c4ccccc4)no[n+]3[O-])ccc2nc2n1CCc1c-2[nH]c2ccccc12`, the half-maximal effective concentration (EC50) in assay [2] worked out at 13.1 nM. For the same compound, the Emax in assay [3] amounted to 85.2%. Besides, the result in assay [6], in assay [7], in assay [8] and in [5] was inactive. Moreover, the result in [9] and in [10] was Active.
`O=c1c2cc(OCCOCCOCCNCc3c(-c4ccsc4)no[n+]3[O-])ccc2nc2n1CCc1c-2[nH]c2ccccc12`: in assay [2], the 50% effective concentration (EC50) amounted to 30.7 nM. In addition, the maximal response (Emax) in [3] was 73.6%.
On to `O=c1c2ccccc2nc2n1CCc1c-2n(CCOCCOCCNCc2c(-c3ccccc3)no[n+]2[O-])c2ccccc12`, for which the EC50 in assay [2] worked out at 2040 nM. In assay [3], the Emax was determined as 43.2%.
As to `O=c1c2cc(OCCOCCNCc3c(-c4ccccc4)no[n+]3[O-])ccc2nc2n1CCc1c-2[nH]c2ccccc12`, the concentration for a half-maximal effect (EC50) in [2] was 15.2 nM. The Emax in assay [3] is 81.4%.
In the case of `CC(C)c1ccc(-c2no[n+]([O-])c2CNCCOCCOCCOc2ccc3nc4n(c(=O)c3c2)CCc2c-4[nH]c3ccccc23)cc1`, the EC50 in [2] stood at 2590 nM. Further, the Emax in assay [3] was found to be 40.9%.
